Test results taken from ChEMBL document CHEMBL5058577, “EUbOPEN Chemogenomics Library 2 (Multiplex)” (2022).

Tested on: U2OS
Assay: Multiplex assay against U2OS
Assay type: toxicity, cell-based
Conditions: human
In short: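 Hoechst33342, BioTracker Green Microtubule Cytoskeleton Dye, MitoTracker Red and Annexin V Alexa Fluor 680 were added to live cells at seeding, and imaging on a CQ1 microscope at 37°C and 5% CO2 followed compound addition. Gating by CellPathfinder machine learning separated cells into Hoechst high-intensity objects or normal cells, then normal cells into healthy, pyknosed or fragmented nuclei, then pyknosed cells into mitotic or apoptotic. Per cents of healthy-nucleus cells are reported for the tubulin, mitochondrial-mass and membrane-permeability phenotypes.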

[1] = 12 h, 1 µM, compound concentration 1 uM, replicate 1
[2] = 12 h, 1 µM, compound concentration 1 uM, replicate 2
[3] = 12 h, 10 µM, compound concentration 10 uM, replicate 1
[4] = 12 h, 10 µM, compound concentration 10 uM, replicate 2
[5] = 24 h, 1 µM, compound concentration 1 uM, replicate 1
[6] = 24 h, 1 µM, compound concentration 1 uM, replicate 2
[7] = 24 h, 10 µM, compound concentration 10 uM, replicate 1
[8] = 24 h, 10 µM, compound concentration 10 uM, replicate 2
[9] = 48 h, 1 µM, compound concentration 1 uM, replicate 1
[10] = 48 h, 1 µM, compound concentration 1 uM, replicate 2
[11] = 48 h, 10 µM, compound concentration 10 uM, replicate 1
[12] = 48 h, 10 µM, compound concentration 10 uM, replicate 2

CSc1nc(NC2CCCC2)c([N+](=O)[O-])c(NC2CCCC2)n1 [GS-39783]
Population Apoptotic (%) [1]: 82%
Population Fragmented Nuclei (%) [1]: 25%
Population Healthy Nuclei (%) [1]: 66%
Population Hoechst High Intensity Objects (%) [1]: 2%
Population Membrane Permeable-Phenotype (%) [1]: 4%
Population Mitochondria Different-Phenotype (%) [1]: 3%
Population Mitotic Cells (%) [1]: 17%
Population Normal (%) [1]: 97%
Population Pyknosed Nuclei (%) [1]: 8%
Population Tubulin-Different-Phenotype (%) [1]: 1%
Total Cell Count [1]: 209
Population Apoptotic (%) [2]: 80%
Population Fragmented Nuclei (%) [2]: 18%
Population Healthy Nuclei (%) [2]: 76%
Population Hoechst High Intensity Objects (%) [2]: 3%
Population Mitochondria Different-Phenotype (%) [2]: 0%
Population Mitotic Cells (%) [2]: 20%
Population Normal (%) [2]: 96%
Population Pyknosed Nuclei (%) [2]: 5%
Total Cell Count [2]: 96
Population Apoptotic (%) [3]: 88%
Population Fragmented Nuclei (%) [3]: 30%
Population Healthy Nuclei (%) [3]: 63%
Population Hoechst High Intensity Objects (%) [3]: 3%
Population Membrane Permeable-Phenotype (%) [3]: 9%
Population Mitochondria Different-Phenotype (%) [3]: 5%
Population Mitotic Cells (%) [3]: 11%
Population Normal (%) [3]: 96%
Population Pyknosed Nuclei (%) [3]: 5%
Population Tubulin-Different-Phenotype (%) [3]: 4%
Total Cell Count [3]: 322
Population Apoptotic (%) [4]: 100%
Population Fragmented Nuclei (%) [4]: 19%
Population Healthy Nuclei (%) [4]: 75%
Population Hoechst High Intensity Objects (%) [4]: 1%
Population Mitochondria Different-Phenotype (%) [4]: 0%
Population Mitotic Cells (%) [4]: 0%
Population Normal (%) [4]: 98%
Population Pyknosed Nuclei (%) [4]: 4%
Population Tubulin-Different-Phenotype (%) [4]: 6%
Total Cell Count [4]: 145
Population Apoptotic (%) [5]: 87%
Population Fragmented Nuclei (%) [5]: 22%
Population Healthy Nuclei (%) [5]: 64%
Population Hoechst High Intensity Objects (%) [5]: 2%
Population Membrane Permeable-Phenotype (%) [5]: 2%
Population Mitochondria Different-Phenotype (%) [5]: 1%
Population Mitotic Cells (%) [5]: 12%
Population Normal (%) [5]: 97%
Population Pyknosed Nuclei (%) [5]: 12%
Population Tubulin-Different-Phenotype (%) [5]: 1%
Total Cell Count [5]: 269
Population Apoptotic (%) [6]: 84%
Population Fragmented Nuclei (%) [6]: 20%
Population Healthy Nuclei (%) [6]: 68%
Population Hoechst High Intensity Objects (%) [6]: 1%
Population Membrane Permeable-Phenotype (%) [6]: 1%
Population Mitotic Cells (%) [6]: 15%
Population Normal (%) [6]: 98%
Population Pyknosed Nuclei (%) [6]: 11%
Population Tubulin-Different-Phenotype (%) [6]: 0%
Total Cell Count [6]: 119
Population Apoptotic (%) [7]: 85%
Population Fragmented Nuclei (%) [7]: 26%
Population Healthy Nuclei (%) [7]: 66%
Population Hoechst High Intensity Objects (%) [7]: 2%
Population Membrane Permeable-Phenotype (%) [7]: 6%
Population Mitochondria Different-Phenotype (%) [7]: 6%
Population Mitotic Cells (%) [7]: 14%
Population Normal (%) [7]: 97%
Population Pyknosed Nuclei (%) [7]: 6%
Population Tubulin-Different-Phenotype (%) [7]: 4%
Total Cell Count [7]: 341
Population Apoptotic (%) [8]: 88%
Population Fragmented Nuclei (%) [8]: 18%
Population Healthy Nuclei (%) [8]: 75%
Population Hoechst High Intensity Objects (%) [8]: 3%
Population Membrane Permeable-Phenotype (%) [8]: 9%
Population Mitochondria Different-Phenotype (%) [8]: 2%
Population Mitotic Cells (%) [8]: 11%
Population Normal (%) [8]: 96%
Population Pyknosed Nuclei (%) [8]: 5%
Population Tubulin-Different-Phenotype (%) [8]: 5%
Total Cell Count [8]: 164
Population Apoptotic (%) [9]: 88%
Population Fragmented Nuclei (%) [9]: 18%
Population Healthy Nuclei (%) [9]: 70%
Population Hoechst High Intensity Objects (%) [9]: 1%
Population Membrane Permeable-Phenotype (%) [9]: 3%
Population Mitochondria Different-Phenotype (%) [9]: 1%
Population Mitotic Cells (%) [9]: 11%
Population Normal (%) [9]: 98%
Population Pyknosed Nuclei (%) [9]: 11%
Population Tubulin-Different-Phenotype (%) [9]: 1%
Total Cell Count [9]: 382
Population Apoptotic (%) [10]: 92%
Population Fragmented Nuclei (%) [10]: 21%
Population Healthy Nuclei (%) [10]: 71%
Population Hoechst High Intensity Objects (%) [10]: 0%
Population Mitotic Cells (%) [10]: 7%
Population Normal (%) [10]: 100%
Population Pyknosed Nuclei (%) [10]: 7%
Population Tubulin-Different-Phenotype (%) [10]: 3%
Total Cell Count [10]: 185
Population Apoptotic (%) [11]: 89%
Population Fragmented Nuclei (%) [11]: 23%
Population Healthy Nuclei (%) [11]: 67%
Population Hoechst High Intensity Objects (%) [11]: 2%
Population Membrane Permeable-Phenotype (%) [11]: 5%
Population Mitochondria Different-Phenotype (%) [11]: 1%
Population Mitotic Cells (%) [11]: 10%
Population Normal (%) [11]: 97%
Population Pyknosed Nuclei (%) [11]: 8%
Population Tubulin-Different-Phenotype (%) [11]: 2%
Total Cell Count [11]: 462
Population Apoptotic (%) [12]: 85%
Population Fragmented Nuclei (%) [12]: 12%
Population Healthy Nuclei (%) [12]: 81%
Population Hoechst High Intensity Objects (%) [12]: 0%
Population Membrane Permeable-Phenotype (%) [12]: 4%
Population Mitochondria Different-Phenotype (%) [12]: 3%
Population Mitotic Cells (%) [12]: 14%
Population Normal (%) [12]: 99%
Population Pyknosed Nuclei (%) [12]: 6%
Population Tubulin-Different-Phenotype (%) [12]: 3%
Total Cell Count [12]: 231
